# Assay results: ChEMBL document CHEMBL3421595, “Design and Synthesis of New α-Naphthoflavones as Cytochrome P450 (CYP) 1B1 Inhibitors To Overcome Docetaxel-Resistance Associated with CYP1B1 Overexpression” (J Med Chem, 2015)
# pIC50: −log10 of the molar value.
# Target: T1, Cytochrome P450 1B1 (Homo sapiens, UniProt Q16678)
# T1 sequence (Q16678 whole entry): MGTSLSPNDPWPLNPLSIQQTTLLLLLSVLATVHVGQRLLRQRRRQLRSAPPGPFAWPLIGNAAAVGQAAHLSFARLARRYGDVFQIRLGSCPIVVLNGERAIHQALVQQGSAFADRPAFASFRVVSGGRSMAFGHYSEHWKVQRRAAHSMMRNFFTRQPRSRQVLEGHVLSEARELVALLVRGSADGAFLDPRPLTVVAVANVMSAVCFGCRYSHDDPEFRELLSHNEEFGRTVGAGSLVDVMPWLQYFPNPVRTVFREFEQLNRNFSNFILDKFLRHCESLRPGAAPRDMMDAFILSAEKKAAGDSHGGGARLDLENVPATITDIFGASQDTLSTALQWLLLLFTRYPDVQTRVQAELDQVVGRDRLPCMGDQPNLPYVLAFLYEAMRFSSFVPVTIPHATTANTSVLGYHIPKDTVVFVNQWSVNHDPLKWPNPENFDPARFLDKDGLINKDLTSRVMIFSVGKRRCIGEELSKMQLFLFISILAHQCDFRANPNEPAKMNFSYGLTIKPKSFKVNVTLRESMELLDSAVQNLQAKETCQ
# Assay: Inhibition of human CYP1B1 assessed as reduction in 7-ethoxyresorufin O-deethylation activity by fluorescence based EROD assay
# Method in brief: (§1)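 Recombinant human CYP1B1, 1A1 and 1A2 in a standard EROD assay. NADPH regeneration system: 1.3 mM NADP+, 3.3 mM G-6-P, 0.5 U/mL G6-PD. Incubation time 35 min for CYP1B1, 15 min for 1A1 and 50 min for 1A2. IC50 by Probit analysis; selectivity taken as the ratio of IC50 values.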
row,Structure (SMILES),pIC50
1,COc1ccc(OC)c2c1c(OC)cc1c(=O)c(OCCOC(=O)CN)c(-c3cccc(F)c3)oc12,7.71
2,COc1ccc(OC)c2c1c(OC)cc1c(=O)cc(-c3ccc(OCc4ccccc4)cc3)oc12,6.11
3,COc1ccc(OC)c2c1c(OC)cc1c(=O)c(OCCOC(=O)[C@@H](N)C(C)C)c(-c3cccc(F)c3)oc12,6.94
4,COc1ccc(OC)c2c1c(OC)cc1c(=O)cc(-c3ccccc3F)oc12,9.70
5,COc1ccc(OC)c2c1c(OC)cc1c(=O)cc(-c3ccc(F)cc3)oc12,9.52
6,COc1ccc(OC)c2c1c(OC)cc1c(=O)c(O)c(-c3ccc(F)cc3)oc12,9.10
7,COc1ccc(OC)c2c1c(OC)cc1c(=O)cc(-c3ccc(O)cc3)oc12,6.19
8,COc1ccc(OC)c2c1c(OC)cc1c(=O)c(O)c(-c3ccccc3)oc12,8.64
9,COc1ccc(OC)c2c1c(OC)cc1c(=O)c(OCCOC(=O)[C@H](C)N)c(-c3cccc(F)c3)oc12,7.01
10,COc1ccc(OC)c2c1c(OC)cc1c(=O)c(OCCCCCCCCOC(=O)CN)c(-c3cccc(F)c3)oc12,7.91
11,COc1ccc(OC)c2c1c(OC)cc1c(=O)c(OCCCCOC(=O)CN)c(-c3cccc(F)c3)oc12,7.43
12,COc1ccc(OC)c2c1c(OC)cc1c(=O)c(O)c(-c3ccccc3Cl)oc12,8.80

# Species on record: Homo sapiens
# Assay: Selectivity index, ratio of IC50 for human CYP1A1 to IC50 for human CYP1B1
# Method in brief: (§2)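 Recombinant human CYP1B1, 1A1 and 1A2 in a standard EROD assay. 7-Ethoxyresorufin fixed at 150 nM. NADPH regeneration system: 1.3 mM NADP+, 3.3 mM G-6-P, 0.5 U/mL G6-PD. Incubation time 35 min for CYP1B1, 15 min for 1A1 and 50 min for 1A2. Resorufin fluorescence read at ex 545 / em 590 nm. IC50 by Probit analysis; selectivity taken as the ratio of IC50 values.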
row,Structure (SMILES),Ratio IC50
1,COc1ccc(OC)c2c1c(OC)cc1c(=O)cc(-c3cccc(F)c3)oc12,267
2,COc1ccc(OC)c2c1c(OC)cc1c(=O)c(OCCOC(=O)CN)c(-c3cccc(F)c3)oc12,0.69
3,COc1ccc(OC)c2c1c(OC)cc1c(=O)cc(-c3ccc(OCc4ccccc4)cc3)oc12,0.09
4,COc1ccc(OC)c2c1c(OC)cc1c(=O)c(OCCOC(=O)[C@@H](N)C(C)C)c(-c3cccc(F)c3)oc12,1.7
5,COc1ccc(OC)c2c1c(OC)cc1c(=O)cc(-c3ccccc3F)oc12,29.5
6,COc1ccc(OC)c2c1c(OC)cc1c(=O)cc(-c3ccc(F)cc3)oc12,33
7,COc1ccc(OC)c2c1c(OC)cc1c(=O)c(O)c(-c3ccc(F)cc3)oc12,15
8,COc1ccc(OC)c2c1c(OC)cc1c(=O)cc(-c3ccc(O)cc3)oc12,0.18
9,COc1ccc(OC)c2c1c(OC)cc1c(=O)c(O)c(-c3ccccc3)oc12,14
10,COc1ccc(OC)c2c1c(OC)cc1c(=O)c(OCCOC(=O)[C@H](C)N)c(-c3cccc(F)c3)oc12,0.4
11,COc1ccc(OC)c2c1c(OC)cc1c(=O)c(OCCCCCCCCOC(=O)CN)c(-c3cccc(F)c3)oc12,1.6
12,COc1ccc(OC)c2c1c(OC)cc1c(=O)c(OCCCCOC(=O)CN)c(-c3cccc(F)c3)oc12,1.9
13,COc1ccc(OC)c2c1c(OC)cc1c(=O)c(O)c(-c3ccccc3Cl)oc12,21

# Target: T2, Cytochrome P450 1A1 (Homo sapiens, UniProt P04798)
# T2 sequence (P04798 whole entry): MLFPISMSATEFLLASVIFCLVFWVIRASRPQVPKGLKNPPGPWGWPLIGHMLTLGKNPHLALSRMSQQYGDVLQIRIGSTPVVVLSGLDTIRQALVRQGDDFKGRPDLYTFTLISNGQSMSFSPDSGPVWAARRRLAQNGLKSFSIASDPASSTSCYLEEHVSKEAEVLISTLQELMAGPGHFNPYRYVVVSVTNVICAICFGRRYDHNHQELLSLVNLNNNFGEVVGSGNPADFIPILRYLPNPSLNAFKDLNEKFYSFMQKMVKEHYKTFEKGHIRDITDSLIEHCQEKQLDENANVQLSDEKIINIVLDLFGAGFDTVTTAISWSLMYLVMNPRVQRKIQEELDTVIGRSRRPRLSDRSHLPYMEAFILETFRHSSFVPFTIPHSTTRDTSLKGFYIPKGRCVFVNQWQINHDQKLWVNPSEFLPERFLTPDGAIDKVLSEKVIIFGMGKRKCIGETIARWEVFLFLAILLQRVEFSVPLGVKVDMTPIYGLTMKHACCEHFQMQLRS
# Assay: Inhibition of human CYP1A1 assessed as reduction in 7-ethoxyresorufin O-deethylation activity by fluorescence based EROD assay
# Type: ADME
# Method in brief: as §2
row,Structure (SMILES),pIC50
1,COc1ccc(OC)c2c1c(OC)cc1c(=O)cc(-c3cccc(F)c3)oc12,7.94
2,COc1ccc(OC)c2c1c(OC)cc1c(=O)c(OCCOC(=O)CN)c(-c3cccc(F)c3)oc12,7.87
3,COc1ccc(OC)c2c1c(OC)cc1c(=O)cc(-c3ccc(OCc4ccccc4)cc3)oc12,7.17
4,COc1ccc(OC)c2c1c(OC)cc1c(=O)c(OCCOC(=O)[C@@H](N)C(C)C)c(-c3cccc(F)c3)oc12,6.72
5,COc1ccc(OC)c2c1c(OC)cc1c(=O)cc(-c3ccccc3F)oc12,8.23
6,COc1ccc(OC)c2c1c(OC)cc1c(=O)cc(-c3ccc(F)cc3)oc12,8.01
7,COc1ccc(OC)c2c1c(OC)cc1c(=O)c(O)c(-c3ccc(F)cc3)oc12,7.93
8,COc1ccc(OC)c2c1c(OC)cc1c(=O)cc(-c3ccc(O)cc3)oc12,6.94
9,COc1ccc(OC)c2c1c(OC)cc1c(=O)c(O)c(-c3ccccc3)oc12,7.50
10,COc1ccc(OC)c2c1c(OC)cc1c(=O)c(OCCOC(=O)[C@H](C)N)c(-c3cccc(F)c3)oc12,7.40
11,COc1ccc(OC)c2c1c(OC)cc1c(=O)c(OCCCCCCCCOC(=O)CN)c(-c3cccc(F)c3)oc12,7.70
12,COc1ccc(OC)c2c1c(OC)cc1c(=O)c(OCCCCOC(=O)CN)c(-c3cccc(F)c3)oc12,7.15
13,COc1ccc(OC)c2c1c(OC)cc1c(=O)c(O)c(-c3ccccc3Cl)oc12,7.48

# Target: T3, Cytochrome P450 1A2 (Homo sapiens, UniProt P05177)
# T3 sequence (P05177 whole entry): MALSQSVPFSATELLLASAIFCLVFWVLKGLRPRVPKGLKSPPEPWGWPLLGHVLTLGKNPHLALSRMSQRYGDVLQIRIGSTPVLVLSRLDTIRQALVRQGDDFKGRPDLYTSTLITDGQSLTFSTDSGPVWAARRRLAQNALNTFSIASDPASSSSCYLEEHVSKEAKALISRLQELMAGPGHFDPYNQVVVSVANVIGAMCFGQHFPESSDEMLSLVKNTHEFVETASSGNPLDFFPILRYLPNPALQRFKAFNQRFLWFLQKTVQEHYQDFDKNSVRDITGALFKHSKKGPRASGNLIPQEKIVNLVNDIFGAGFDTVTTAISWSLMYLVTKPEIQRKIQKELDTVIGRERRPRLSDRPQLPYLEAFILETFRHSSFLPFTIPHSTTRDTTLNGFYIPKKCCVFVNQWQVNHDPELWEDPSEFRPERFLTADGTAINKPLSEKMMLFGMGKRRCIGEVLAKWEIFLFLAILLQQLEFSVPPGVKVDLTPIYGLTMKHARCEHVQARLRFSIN
# Assay: Inhibition of human CYP1A2 assessed as reduction in 7-ethoxyresorufin O-deethylation activity by fluorescence based EROD assay
# Type: ADME
# Method in brief: as §1
row,Structure (SMILES),pIC50
1,COc1ccc(OC)c2c1c(OC)cc1c(=O)cc(-c3cccc(F)c3)oc12,7.44
2,COc1ccc(OC)c2c1c(OC)cc1c(=O)c(OCCOC(=O)CN)c(-c3cccc(F)c3)oc12,7.25
3,COc1ccc(OC)c2c1c(OC)cc1c(=O)cc(-c3ccc(OCc4ccccc4)cc3)oc12,7.37
4,COc1ccc(OC)c2c1c(OC)cc1c(=O)c(OCCOC(=O)[C@@H](N)C(C)C)c(-c3cccc(F)c3)oc12,7.17
5,COc1ccc(OC)c2c1c(OC)cc1c(=O)cc(-c3ccccc3F)oc12,7.66
6,COc1ccc(OC)c2c1c(OC)cc1c(=O)cc(-c3ccc(F)cc3)oc12,7.81
7,COc1ccc(OC)c2c1c(OC)cc1c(=O)c(O)c(-c3ccc(F)cc3)oc12,7.24
8,COc1ccc(OC)c2c1c(OC)cc1c(=O)cc(-c3ccc(O)cc3)oc12,7.23
9,COc1ccc(OC)c2c1c(OC)cc1c(=O)c(O)c(-c3ccccc3)oc12,7.46
10,COc1ccc(OC)c2c1c(OC)cc1c(=O)c(OCCOC(=O)[C@H](C)N)c(-c3cccc(F)c3)oc12,7.07
11,COc1ccc(OC)c2c1c(OC)cc1c(=O)c(OCCCCCCCCOC(=O)CN)c(-c3cccc(F)c3)oc12,6.89
12,COc1ccc(OC)c2c1c(OC)cc1c(=O)c(OCCCCOC(=O)CN)c(-c3cccc(F)c3)oc12,6.92
13,COc1ccc(OC)c2c1c(OC)cc1c(=O)c(O)c(-c3ccccc3Cl)oc12,7.30

# Species on record: Homo sapiens
# Assay: Selectivity index, ratio of IC50 for human CYP1A2 to IC50 for human CYP1B1
# Method in brief: as §2
row,Structure (SMILES),Ratio IC50
1,COc1ccc(OC)c2c1c(OC)cc1c(=O)cc(-c3cccc(F)c3)oc12,853
2,COc1ccc(OC)c2c1c(OC)cc1c(=O)c(OCCOC(=O)CN)c(-c3cccc(F)c3)oc12,2.9
3,COc1ccc(OC)c2c1c(OC)cc1c(=O)cc(-c3ccc(OCc4ccccc4)cc3)oc12,0.06
4,COc1ccc(OC)c2c1c(OC)cc1c(=O)c(OCCOC(=O)[C@@H](N)C(C)C)c(-c3cccc(F)c3)oc12,0.6
5,COc1ccc(OC)c2c1c(OC)cc1c(=O)cc(-c3ccccc3F)oc12,111
6,COc1ccc(OC)c2c1c(OC)cc1c(=O)cc(-c3ccc(F)cc3)oc12,51
7,COc1ccc(OC)c2c1c(OC)cc1c(=O)c(O)c(-c3ccc(F)cc3)oc12,72
8,COc1ccc(OC)c2c1c(OC)cc1c(=O)cc(-c3ccc(O)cc3)oc12,0.09
9,COc1ccc(OC)c2c1c(OC)cc1c(=O)c(O)c(-c3ccccc3)oc12,15
10,COc1ccc(OC)c2c1c(OC)cc1c(=O)c(OCCOC(=O)[C@H](C)N)c(-c3cccc(F)c3)oc12,0.87
11,COc1ccc(OC)c2c1c(OC)cc1c(=O)c(OCCCCCCCCOC(=O)CN)c(-c3cccc(F)c3)oc12,10
12,COc1ccc(OC)c2c1c(OC)cc1c(=O)c(OCCCCOC(=O)CN)c(-c3cccc(F)c3)oc12,3.3
13,COc1ccc(OC)c2c1c(OC)cc1c(=O)c(O)c(-c3ccccc3Cl)oc12,31
